Experimental data from PMC11143523 (Acta Pharmaceutica Sinica. B, 2024).
Values joined by “and” are separate entries in the source; they are usually repeats but may differ in a detail not shown here. Equal entries are not always repeated. Square brackets hold non-standard residues; d marks the D form. Peptide text beside a SMILES is read from it. * marks the point of attachment. Ala(cPent) = N[C@@H](CC1CCCC1)C(=O)O; Cbz = O=C(OCc1ccccc1)*

Columns and labels:
APC‒Asef = biological target: T1, APC‒Asef (Homo sapiens, UniProt P25054); assay: Fluorescence-polarization; assay type: binding; conditions: for inhibition at 400 µM: read-out: Inhibitory activity (inhibition rate %), at 400 μmol/L
T1 sequence (P25054 303-739): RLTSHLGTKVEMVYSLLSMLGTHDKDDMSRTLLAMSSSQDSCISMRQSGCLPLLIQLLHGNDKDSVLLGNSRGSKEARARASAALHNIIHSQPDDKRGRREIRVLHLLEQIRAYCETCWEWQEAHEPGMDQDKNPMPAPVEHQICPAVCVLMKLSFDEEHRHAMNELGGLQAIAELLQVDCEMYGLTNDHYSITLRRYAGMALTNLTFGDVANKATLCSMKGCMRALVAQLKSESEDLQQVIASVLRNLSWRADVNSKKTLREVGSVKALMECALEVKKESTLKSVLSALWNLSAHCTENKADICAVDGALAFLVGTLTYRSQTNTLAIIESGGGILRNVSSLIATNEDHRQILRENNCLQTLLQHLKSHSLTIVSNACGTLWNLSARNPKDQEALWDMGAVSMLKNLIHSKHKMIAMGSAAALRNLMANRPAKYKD

APC‒Asef interaction [1] = biological target: T2, APC‒Asef interaction (Homo sapiens, UniProt P25054); assay: Co-IP of APC‒Asef in drug-treated HEK293T cell lysates; assay type: biochemical; conditions: AT46 0.2, 1 or 5 μmol/L, 2 h
T2 sequence (P25054 303-876): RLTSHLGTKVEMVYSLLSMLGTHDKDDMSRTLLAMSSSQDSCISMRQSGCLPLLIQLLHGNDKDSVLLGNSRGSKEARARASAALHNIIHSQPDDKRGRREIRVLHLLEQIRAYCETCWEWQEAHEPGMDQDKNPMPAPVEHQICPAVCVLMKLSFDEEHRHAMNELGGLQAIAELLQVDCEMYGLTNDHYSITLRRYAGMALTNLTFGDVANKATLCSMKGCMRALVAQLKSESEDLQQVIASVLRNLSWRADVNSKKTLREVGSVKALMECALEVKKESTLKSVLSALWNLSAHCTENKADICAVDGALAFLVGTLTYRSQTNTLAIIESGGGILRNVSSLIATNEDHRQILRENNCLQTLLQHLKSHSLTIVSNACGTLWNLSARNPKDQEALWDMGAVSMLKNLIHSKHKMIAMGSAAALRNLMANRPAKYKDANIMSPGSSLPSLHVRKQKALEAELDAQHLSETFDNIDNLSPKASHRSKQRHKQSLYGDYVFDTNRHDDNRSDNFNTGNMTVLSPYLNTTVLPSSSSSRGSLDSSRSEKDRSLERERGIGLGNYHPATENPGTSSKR

APC‒Asef interaction [2] = biological target: T2, APC‒Asef interaction; assay: Co-IP of exogenous HA-APC and FLAG-Asef in treated HEK293T cells; assay type: cell-based; conditions: 20 μmol/L, 48 h
Procedure, shortened: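 HEK293T cells transfected with HA-APC (303‒876) and Flag-Asef plasmids, then exposed to test compound at 20 μmol/L or DMSO for 48 h. Cells lysed in 0.3% NP-40 buffer (50 mmol/L Tris-HCl pH 7.5, 150 mmol/L NaCl, PMSF, NaF, Na₃VO₄, protease inhibitors). Lysate incubated with anti-FLAG magnetic beads 3 h at 4 °C. Bound protein eluted by boiling 10 min at 95 °C in loading buffer.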

SW480 cells [3] = assay: Wound healing assay; assay type: cell-based; conditions: 20 μmol/L, 48 h
Procedure, shortened: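 SW480 cells (1 × 10⁶) grown to confluence at 37 °C, 5% CO₂, then scratched and PBS-washed. Cells cultured in 1% FBS medium with test compound (20 μmol/L) or DMSO. Wound imaged at scratching and after 48 h. Migration expressed relative to DMSO group, mean ± SD of n = 3 independent experiments.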

SW480 cells [4] = assay: Transwell migration assay; assay type: cell-based; conditions: 20 μmol/L, 72 h
Procedure, shortened: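 SW480 cells seeded at 1.5 × 10⁵ per insert in serum-free medium, with complete medium below. Test compound (20 μmol/L) or DMSO added to both chambers for 72 h. Nonmigrated cells swabbed off; migrated cells crystal-violet stained and counted. Counts normalized to DMSO-treated mean, n = 3 independent experiments, mean ± SD.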

SW480 cells [5] = assay: Cell cytotoxicity assay; assay type: cell-based; conditions: 20 μmol/L, 48 h
[6] = Pharmacokinetic study in mice; assay type: in vivo; conditions: male, BALB/c, mouse, plasma, ip, 1 mg/kg
Procedure, shortened: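 Male BALB/c mice (n = 3/group) dosed once i.p. at 1 mg/kg (5 mL/kg) in DMSO:Cremophor EL:10% HP-β-CD in saline (2:8:90). Blood taken from dorsal metatarsal vein predose and at 0.083–48 h. Plasma obtained by centrifugation at 4000 × g, 5 min, 4 °C. Analysed by LC‒MS/MS on C18 column with acetonitrile/water/0.1% formic acid gradient, negative MRM mode.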

[7] = IC50 ± SD, FP competition assay, three independent experiments

Work on `CC(C)C[C@H](NC(=O)[C@H](CO)NC(=O)[C@H](CCC(=O)O)NC(=O)c1ccncn1)C(=O)NCCc1ccccc1` [AT3] yielded an IC50 (APC‒Asef; [7]) of 323 µM and an inhibition at 400 µM (APC‒Asef) of 54.6 ± 2%.
For `CC(C)C[C@H](NC(=O)[C@H](CO)NC(=O)[C@H](CCC(=O)O)NC(=O)c1ccncn1)C(=O)NCC=Cc1ccccc1` [AT4], the “Inhibitory activity (inhibition rate %)” value (APC‒Asef; at 400 μmol/L) was 13.1 ± 0.7% and the inhibition at 400 µM (APC‒Asef) was 13%.
With `CC(C)C[C@H](NC(=O)[C@H](CC1CC1)NC(=O)[C@H](CCC(=O)O)NC(=O)c1ccncn1)C(=O)NC1CC1c1ccccc1` (stereo partly drawn) [AT7] the IC50 (APC‒Asef; [7]) was 61.3 ± 7.2 µM.
Molecule `CC(C)C[C@H](NC(=O)[C@H](CC1CCCCC1)NC(=O)[C@H](CCC(=O)O)NC(=O)c1ccncn1)C(=O)NC1CC1c1ccccc1` (stereo partly drawn) [AT8] has an IC50 (APC‒Asef; [7]) of 168 ± 9.5 µM.
Work on `CC(C)C[C@H](NC(=O)[C@H](Cc1ccccc1)NC(=O)[C@H](CCC(=O)O)NC(=O)c1ccncn1)C(=O)NC1CC1c1ccccc1` (stereo partly drawn) [AT9] yielded an IC50 (APC‒Asef; [7]) of 95.4 ± 7.5 µM.
For `CC(C)C[C@H](NC(=O)[C@H](Cc1ccc2ccccc2c1)NC(=O)[C@H](CCC(=O)O)NC(=O)c1ccncn1)C(=O)NC1CC1c1ccccc1` (stereo partly drawn) [AT10], the IC50 (APC‒Asef; [7]) was 9.3 µM and 9.34 µM and the “fold increase in potency over AT6” value (APC‒Asef; from FP IC50) was 2 fold.
`CSc1nccc(C(=O)N[C@@H](CCC(=O)O)C(=O)N[C@@H](Cc2ccc3ccccc3c2)C(=O)N[C@@H](CC(C)C)C(=O)NC2CC2c2ccccc2)n1` (stereo partly drawn) [AT38] showed an IC50 (APC‒Asef; pIC50, test set, Table 3, pIC50 = ‒Log [IC50 (μmol/L) × 10^−6]) of 0.708 µM.
Molecule `CSc1nccc(C(=O)N[C@@H](CC(=O)O)C(=O)N[C@@H](Cc2ccc3ccccc3c2)C(=O)N[C@@H](CC(C)C)C(=O)NC2CC2c2ccccc2)n1` (stereo partly drawn) [AT41] has an IC50 (APC‒Asef; [7]) of 19.3 ± 0.58 µM.
With `CSc1nccc(C(=O)N[C@@H](CCC(=O)O)C(=O)N[C@@H](CC2CCCCC2)C(=O)N[C@@H](CC(C)C)C(=O)NC2CC2c2ccccc2)n1` (stereo partly drawn) [AT42] the IC50 (APC‒Asef; [7]) was 33 µM and 33.1 µM.
For `CSc1nccc(C(=O)N[C@@H](CCC(=O)O)C(=O)N[C@H](Cc2ccc3ccccc3c2)C(=O)N[C@@H](CC(C)C)C(=O)NC2CC2c2ccccc2)n1` (stereo partly drawn) [AT43], the IC50 (APC‒Asef; [7]) was 127 ± 6.6 µM.
`CSc1nccc(C(=O)N[C@@H](CCC(=O)O)C(=O)N[C@@H](Cc2ccc3ccccc3c2)C(=O)N[C@@H](CC(C)C)C(=O)N[C@@H]2C[C@H]2c2ccccc2)n1` [AT44] showed an IC50 (APC‒Asef; [7]) of 0.48 ± 0.07 µM.
In the case of `CSc1nccc(C(=O)N[C@@H](CCC(=O)O)C(=O)N[C@@H](Cc2ccc3ccccc3c2)C(=O)N[C@@H](CC(C)C)C(=O)N[C@H]2C[C@@H]2c2ccccc2)n1` [AT45], the IC50 (APC‒Asef; [7]) is reported as 8.61 ± 0.12 µM.
For `CSc1ncc(Br)c(C(=O)N[C@@H](CCC(=O)O)C(=O)N[C@@H](Cc2ccc3ccccc3c2)C(=O)N[C@@H](CC(C)C)C(=O)N[C@@H]2C[C@H]2c2ccccc2)n1` [AT46], the IC50 (APC‒Asef; [7]) was 0.11 ± 0.003 µM, the “fold increase in potency over parental MAI-400” value (APC‒Asef; from FP IC50) was 24 fold and the “disruption of APC‒Asef interaction (Co-IP)” value (“disruption” below) (APC‒Asef interaction [1]) was “dose-dependently attenuated the APC‒Asef interaction in cell lysates”. The “disruption” value (APC‒Asef interaction [2]) was “no disrupting effect on the APC‒Asef interaction in the cell model”, the “migration of SW480 cells, wound healing” value (SW480 cells [3]) was “no inhibition” and the “migration of SW480 cells, Transwell” value (SW480 cells [4]) was “no inhibition”. The “survival ability (proliferative viability) of SW480 cells, CCK-8” value (SW480 cells [5]) was “did not damage the survival ability of SW480 cells”, the AUC(0-t) [6] was 124 ± 18.4 ng·h/mL and the Cmax [6] was 60.8 ± 5.65 ng/mL. For the same molecule, the MRT [6] was 1.96 ± 0.58 h, the Tmax [6] was 0.83 ± 0.29 h and the half-life [6] was 1.2 ± 0.5 h.
For `CSc1ncc(Br)c(C(=O)N[C@@H](CCC(=O)OC(C)(C)C)C(=O)N[C@@H](Cc2ccc3ccccc3c2)C(=O)N[C@@H](CC(C)C)C(=O)N[C@@H]2C[C@H]2c2ccccc2)n1` [AT47], the inhibition at 400 µM (APC‒Asef) was 24.4%, the “disruption” value (APC‒Asef interaction [2]) was “notably diminished APC‒Asef PPI” and the “migration of SW480 cells, wound healing” value (SW480 cells [3]) was “inhibited the migration of SW480 cells”. For the same molecule, the “migration of SW480 cells, Transwell” value (SW480 cells [4]) was “suppressed the migration of SW480 cells”, the “survival ability (proliferative viability) of SW480 cells, CCK-8” value (SW480 cells [5]) was “did not damage the survival ability of SW480 cells” and the AUC(0-t) [6] was 4800 ± 868 ng·h/mL. The Cmax [6] was 1460 ± 119 ng/mL, the MRT [6] was 4.97 ± 1.49 h and the Tmax [6] was 1.67 ± 0.58 h. It also gave a half-life [6] of 11.8 ± 5.7 h.
With `C[C@H](NC(=O)OCc1ccccc1)C(=O)NCC(=O)N[C@@H](CCC(=O)O)C(=O)N[C@@H](C)C(=O)N[C@@H](CC1CCCC1)C(=O)N[C@@H](Cc1ccc(O)cc1)C(=O)N[C@@H](CCC(=O)O)C(N)=O` [MAI-203, reference compound] (Cbz-AGEA[Ala(cPent)]YE-NH2; N-terminus and C-terminus assumed) the AUC(0-t) [6] was 52.4 ± 6.07 ng·h/mL, the Cmax [6] was 101 ± 25 ng/mL and the MRT [6] was 0.43 ± 0.07 h. It also gave a Tmax [6] of 0.25 h and a half-life [6] of 0.24 ± 0.06 h.
